Source: ChEMBL document CHEMBL1148147, “New oplopane and eremophilane derivatives from Robinsonecio gerberifolius” (J Nat Prod, 2003)
Active and inactive are the calls of the source. The calls are words filed in the database; no cut-off is given here.

What was measured:
Format in all cases: functional, cell-based
[1] = test system: HCT-15; experiment: Cytotoxicity against human HCT15 cells
Procedure, shortened: (§1)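 Human cancer cell lines (HCT-15 colon, MCF-7 breast, U-251 central nervous system, PC-3 prostate, K562 leukemia) tested over a dose range using the National Cancer Institute cytotoxicity screening protocol.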

[2] = test system: K562; experiment: Cytotoxicity against human K562 cells; procedure, shortened: as §1
[3] = test system: PC-3; experiment: Cytotoxicity against human PC3 cells; procedure, shortened: as §1
[4] = test system: MCF7; experiment: Cytotoxicity against human MCF7 cells; procedure, shortened: as §1
[5] = test system: U-251; experiment: Cytotoxicity against human U251 cells; procedure, shortened: as §1

| SMILES | Activity [1] | Activity [2] | Activity [3] | Activity [4] | Activity [5] | IC50 [3] | IC50 [1] | IC50 [2] | IC50 [4] | IC50 [5] |
| --- | --- | --- | --- | --- | --- | --- | --- | --- | --- | --- |
| C/C=C(/C)C(=O)O[C@H]1C[C@H]2O[C@]23Cc2occ(C)c2C[C@]3(C)[C@H]1C | inactive | inactive | inactive | inactive | inactive | – | – | – | – | – |
| COc1cccc2c1C(=O)c1c(O)c3c(c(O)c1C2=O)C[C@@](O)(C(=O)CO)C[C@@H]3O[C@H]1C[C@H](N)[C@H](O)[C@H](C)O1 [DOXORUBICIN] | – | – | – | – | – | 0.32 µM | – | – | – | – |
| C/C=C(/C)C(=O)O[C@H]1C[C@@H](O)C2=CC(=O)C(C(C)(C)OO)=C[C@]2(C)[C@H]1C | – | – | – | – | – | 16.5 µM | > 100 µM | 46.3 µM | > 100 µM | 33.7 µM |
| C/C=C(/C)C(=O)O[C@H]1C[C@@H](O)C2=CC(=O)C(=C(C)C)C[C@]2(C)[C@H]1C | – | – | – | – | – | 33.2 µM | > 100 µM | > 100 µM | > 100 µM | 24.1 µM |
| C=C1C[C@@H](OC(C)=O)[C@@H](C(C)C)[C@@H]2[C@@H](C(C)=O)[C@@H](OC(=O)/C(C)=C\C)C[C@@H]12 | – | – | – | – | – | 78.7 µM | 43.6 µM | 13 µM | 33.9 µM | 13 µM |
| C/C=C(/C)C(=O)O[C@H]1C[C@@H](O)C2=CC(=O)C(C(C)(C)O)=C[C@]2(C)[C@H]1C | inactive | inactive | inactive | inactive | inactive | – | – | – | – | – |
| C/C=C(/C)C(=O)O[C@H]1C[C@@H](OC(=O)/C(C)=C/C)C2=CC(=O)C(=C(C)C)C[C@]2(C)[C@H]1C | – | – | – | – | – | 10.7 µM | 12.8 µM | 51.1 µM | 21 µM | 17.6 µM |
